# Measured values reported in ChEMBL document CHEMBL1121403, “Synthesis and mutagenicity of A-ring reduced analogues of 7,12-dimethylbenz[a]anthracene” (1980).
# Key:
# [1] = tested on: Salmonella typhimurium; assay: Mutagenic activity by measuring net reverent colonies per 10 ug of compound with Salmonella Typhimurium (TA 98 strain) in presence of S9 fraction; assay type: functional, Salmonella enterica subsp. enterica serovar Typhimurium
# Procedure, shortened: (§1)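 Standard Ames soft-agar plating with doses given in Me2SO. Five or more doses from 1 to ≥10 μg/plate were tested with and without S-9 mix from PCB-induced rat liver, at 20 μL S-9/plate from a common pool. Duplicate plates per dose, triplicate for spontaneous revertants. 2-Aminoanthracene served as activation control. Net revertants per 10 μg came from regression of the linear dose-response portion.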
# [2] = tested on: Salmonella typhimurium; assay: Mutagenic activity by measuring net reverent colonies per 10 ug of compound with Salmonella Typhimurium (TA1537 strain) in presence of S9 fraction; assay type: functional, Salmonella enterica subsp. enterica serovar Typhimurium
# Procedure, shortened: (§2)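 Frame-shift strain TA1537 in Ames soft-agar plating with doses given in Me2SO, tested at up to 15 or 10 μg/plate with and without S-9 (PCB-induced rat liver, 20 μL/plate). Duplicate plates per dose, triplicate spontaneous. Scored mutagenic if reversion was dose-dependent and at least twice spontaneous. Values were normalized to net revertants per 10 μg.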
# [3] = tested on: Salmonella typhimurium; assay: Mutagenic activity by measuring net reverent colonies per 10 ug of compound with Salmonella Typhimurium (TA 100 strain) in absence of S9 fraction; - indicates no mutagenic response; assay type: functional, organism-based; details: Salmonella enterica subsp. enterica serovar Typhimurium; procedure, shortened: as §1
# [4] = tested on: Salmonella typhimurium; assay: Mutagenic activity by measuring net reverent colonies per 10 ug of compound with Salmonella Typhimurium (TA 98 strain) in absence of S9 fraction; - indicates no mutagenic response; assay type: functional, organism-based; details: Salmonella enterica subsp. enterica serovar Typhimurium; procedure, shortened: as §1
# [5] = tested on: Salmonella typhimurium; assay: Mutagenic activity by measuring net reverent colonies per 10 ug of compound with Salmonella Typhimurium (TA1537 strain) in absence of S9 fraction; - indicates no mutagenic response; assay type: functional, organism-based; details: Salmonella enterica subsp. enterica serovar Typhimurium; procedure, shortened: as §2
# [6] = tested on: Salmonella typhimurium; assay: Mutagenic activity by measuring net reverent colonies per 10 ug of compound with Salmonella Typhimurium (TA 100 strain) in presence of S9 fraction; assay type: functional, Salmonella enterica subsp. enterica serovar Typhimurium; procedure, shortened: as §1
# [7] = tested on: Salmonella typhimurium; assay: Mutagenic activity by measuring net reverent colonies per 10 ug of compound with Salmonella Typhimurium (TA 98 strain) in absence of S9 fraction; assay type: functional, Salmonella enterica subsp. enterica serovar Typhimurium; procedure, shortened: as §1
# [8] = tested on: Salmonella typhimurium; assay: Mutagenic activity by measuring net reverent colonies per 10 ug of compound with Salmonella Typhimurium (TA1537 strain) in presence of S9 fraction; - indicates no mutagenic response; assay type: functional, organism-based; details: Salmonella enterica subsp. enterica serovar Typhimurium; procedure, shortened: as §2
# [9] = tested on: Salmonella typhimurium; assay: Mutagenic activity by measuring net reverent colonies per 10 ug of compound with Salmonella Typhimurium (TA 100 strain) in absence of S9 fraction; assay type: functional, Salmonella enterica subsp. enterica serovar Typhimurium; procedure, shortened: as §1
# [10] = tested on: Salmonella typhimurium; assay: Mutagenic activity by measuring net reverent colonies per 10 ug of compound with Salmonella Typhimurium (TA1537 strain) in absence of S9 fraction; assay type: functional, Salmonella enterica subsp. enterica serovar Typhimurium; procedure, shortened: as §2
SMILES,Activity [1],Activity [2],Activity [3],Activity [4],Activity [5],Activity [6],Activity [7],Activity [8],Activity [9],Activity [10]
Cc1c2ccccc2c(C)c2c1ccc1ccccc12,58,15,Not toxic,Not toxic,Not toxic,489,,,,
Cc1c2ccccc2c(C)c2c3c(ccc12)C=CCC3,25,,,,Not toxic,69,146,Not toxic,58,
Cc1c2ccccc2c(C)c2c3c(ccc12)CCCC3,78,7,,,,270,47,,173,42
